Test results as given in ChEMBL document CHEMBL1687827, “Profiling the Aspergillus fumigatus proteome in response to caspofungin” (2011).
The source made the active and inactive calls. No cut-off for these calls is given here.

Columns and labels:
Aspergillus fumigatus [1] = test: Induction of change in 14-3-3 family protein ArtA, putative protein level in iTRAQ-116 labelled secreted fraction of drug-susceptible Aspergillus fumigatus KU80 delta-akuB at 0.12 ug/ml after 48 hrs in YPD medium by MS (MS/MS) analysis relative to control; assay type: functional
How it was run: (§1)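 Conidia at 1 × 10⁵/ml grown shaking at 37°C in YPD with or without 0.12 μg/ml caspofungin; mycelia filtered at 24 or 48 h. Secreted fraction taken from the filtrate; cell wall/plasma membrane pellet recovered after French-press lysis and a 5,000 × g spin. Proteins trypsin-digested and iTRAQ-labelled, drug vs no-drug channels at each time, then 2D LC-MS/MS. Protein ratio is the median of ratios from uniquely assigned peptides after median normalization.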

Aspergillus fumigatus [2] = test: Induction of change in cytosolic small ribosomal subunit S4, putative gene expression in drug-susceptible Aspergillus fumigatus KU80 delta-akuB at 0.12 ug/ml after 24 hrs in YPD medium by microarray analysis relative to control; assay type: functional
How it was run: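 Mycelia grown in YPD ± 0.12 μg/ml caspofungin (1 × 10⁵ conidia/ml, 37°C, shaking) and harvested at 24 or 48 h. Total RNA extracted, DNase-treated and quality-checked; 2 μg labelled per TIGR SOP M007 and hybridized to whole-genome arrays. Three independent experiments with dye flip (6 replicates); drug vs untreated fold change.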

Aspergillus fumigatus [3] = test: Induction of change in cell wall glucanase (Utr2), putative protein level in iTRAQ-118 labelled cell wall fraction of drug-susceptible Aspergillus fumigatus KU80 delta-akuB at 0.12 ug/ml after 24 hrs in YPD medium by MS (MS/MS) analysis relative to control; assay type: functional; how it was run: as §1
Aspergillus fumigatus [4] = test: Induction of change in 40S ribosomal protein S3Ae protein level in iTRAQ114 labelled cell wall fraction of drug-resistant Aspergillus fumigatus EMFR-S678P at 0.12 ug/ml after 24 hrs in YPD medium by MS (MS/MS) analysis relative to control; assay type: functional
How it was run: (§2)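 Conidia at 1 × 10⁵/ml were grown at 37°C, shaking at 225 rpm, in YPD with or without 0.12 μg/ml caspofungin for 24 or 48 h. The culture filtrate was kept as the secreted fraction. Mycelia were lysed by French press in HEPES/glycerol/EDTA/PMSF/DTT buffer, and the 5,000 × g pellet was washed to give CW/PM. Proteins were reduced, alkylated and trypsin-digested at 37°C overnight, then iTRAQ-labelled and run by 2D LC-MS/MS. Ratios are the median of unique-peptide ratios, median-normalized, versus the no-drug control.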

Aspergillus fumigatus [5] = test: Induction of change in allergen Asp F4 protein level in iTRAQ-118 labelled cell wall fraction of drug-resistant Aspergillus fumigatus EMFR-S678P at 0.12 ug/ml after 24 hrs in YPD medium by MS (MS/MS) analysis relative to control; assay type: functional; how it was run: as §2
Aspergillus fumigatus [6] = test: Induction of change in cobalamin-independent methionine synthase MetH/D protein level in iTRAQ-116 labelled secreted fraction of drug-resistant Aspergillus fumigatus EMFR-S678P at 0.12 ug/ml after 48 hrs in YPD medium by MS (MS/MS) analysis relative to control; assay type: functional; how it was run: as §2
Aspergillus fumigatus [7] = test: Induction of change in PT repeat family protein level in iTRAQ114 labelled secreted fraction of drug-susceptible Aspergillus fumigatus KU80 delta-akuB at 0.12 ug/ml after 24 hrs in YPD medium by MS (MS/MS) analysis relative to control; assay type: functional; how it was run: as §1
Aspergillus fumigatus [8] = test: Induction of change in hypothetical protein locus AFUA_8G07100 level in iTRAQ-116 labelled secreted fraction of drug-susceptible Aspergillus fumigatus KU80 delta-akuB at 0.12 ug/ml after 48 hrs in YPD medium by MS (MS/MS) analysis relative to control; assay type: functional
How it was run: (§3)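 Conidia (1 × 10⁵/ml) grown in YPD, 37°C, 225 rpm, ± 0.12 μg/ml caspofungin; filtrate taken as secreted fraction, French-press lysate 5,000 × g pellet as cell wall/plasma membrane. Trypsin digests 8-plex iTRAQ-labelled (drug-free channels as references), pooled, 2D-chromatography, MS/MS. Median-normalized; protein ratio = median of unique-peptide ratios, log2 normalized.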

Aspergillus fumigatus [9] = test: Induction of change in isocitrate dehydrogenase Idp1, putative protein level in iTRAQ-116 labelled secreted fraction of drug-susceptible Aspergillus fumigatus KU80 delta-akuB at 0.12 ug/ml after 48 hrs in YPD medium by MS (MS/MS) analysis relative to control; assay type: functional; how it was run: as §3
Aspergillus fumigatus [10] = test: Induction of change in allergen Asp F4 protein level in iTRAQ-116 labelled secreted fraction of drug-susceptible Aspergillus fumigatus KU80 delta-akuB at 0.12 ug/ml after 48 hrs in YPD medium by MS (MS/MS) analysis relative to control; assay type: functional; how it was run: as §1
Aspergillus fumigatus [11] = test: Induction of change in isocitrate dehydrogenase Idp1, putative protein level in iTRAQ-118 labelled cell wall fraction of drug-susceptible Aspergillus fumigatus KU80 delta-akuB at 0.12 ug/ml after 24 hrs in YPD medium by MS (MS/MS) analysis relative to control; assay type: functional; how it was run: as §3
Aspergillus fumigatus [12] = test: Antifungal activity against drug-susceptible Aspergillus fumigatus KU80 delta-akuB assessed as reduction in colony size at 0.12 ug/ml; assay type: functional, organism-based
Aspergillus fumigatus [13] = test: Induction of change in 60S ribosomal protein P0 protein level in iTRAQ114 labelled cell wall fraction of drug-susceptible Aspergillus fumigatus KU80 delta-akuB at 0.12 ug/ml after 24 hrs in YPD medium by MS (MS/MS) analysis relative to control; assay type: functional; how it was run: as §1
Aspergillus fumigatus [14] = test: Induction of change in ribosomal protein L29/heparin/heparan sulfate interacting gene expression in drug-susceptible Aspergillus fumigatus KU80 delta-akuB at 0.12 ug/ml after 24 hrs in YPD medium by microarray analysis relative to control; assay type: functional
How it was run: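 Mycelia grown from 1 × 10⁵ conidia/ml in YPD at 37°C, 225 rpm, with or without 0.12 μg/ml caspofungin. Total RNA extracted, DNase-treated; 2 μg labelled per TIGR SOP M007 for whole-genome array hybridization. Three independent experiments with dye flip (6 replicates); >2-fold change deemed significant.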

Aspergillus fumigatus [15] = test: Induction of change in 60S ribosomal protein L10 protein level in iTRAQ-118 labelled cell wall fraction of drug-susceptible Aspergillus fumigatus KU80 delta-akuB at 0.12 ug/ml after 24 hrs in YPD medium by MS (MS/MS) analysis relative to control; assay type: functional; how it was run: as §1
Aspergillus fumigatus [16] = test: Induction of change in plasma membrane H -ATPase protein level in iTRAQ-116 labelled secreted fraction of drug-susceptible Aspergillus fumigatus KU80 delta-akuB at 0.12 ug/ml after 48 hrs in YPD medium by MS (MS/MS) analysis relative to control; assay type: functional; how it was run: as §3
Aspergillus fumigatus [17] = test: Induction of change in 60S ribosomal protein L27e protein level in iTRAQ-118 labelled cell wall fraction of drug-susceptible Aspergillus fumigatus KU80 delta-akuB at 0.12 ug/ml after 24 hrs in YPD medium by MS (MS/MS) analysis relative to control; assay type: functional; how it was run: as §1
Aspergillus fumigatus [18] = test: Induction of change in cytochrome c protein level in iTRAQ114 labelled secreted fraction of drug-resistant Aspergillus fumigatus EMFR-S678P at 0.12 ug/ml after 24 hrs in YPD medium by MS (MS/MS) analysis relative to control; assay type: functional; how it was run: as §2

In the case of `CC[C@H](C)C[C@H](C)CCCCCCCCC(=O)N[C@H]1C[C@@H](O)[C@@H](NCCN)NC(=O)[C@@H]2[C@@H](O)CCN2C(=O)[C@H]([C@H](O)CCN)NC(=O)[C@H]([C@H](O)[C@@H](O)c2ccc(O)cc2)NC(=O)[C@@H]2C[C@@H](O)CN2C(=O)[C@H]([C@@H](C)O)NC1=O` [CASPOFUNGIN], the “fold change (FC)” value (Aspergillus fumigatus [1]) is reported as -2, the “fold change (FC)” value (Aspergillus fumigatus [2]) is reported as 3.8 and the “fold change (FC)” value (Aspergillus fumigatus [3]) is reported as -3. For the same compound, the “fold change (FC)” value (Aspergillus fumigatus [4]) was 1.07, the “fold change (FC)” value (Aspergillus fumigatus [5]) was 1.07 and the “fold change (FC)” value (Aspergillus fumigatus [6]) was -1.15. The “fold change (FC)” value (Aspergillus fumigatus [7]) was -3.5, the “fold change (FC)” value (Aspergillus fumigatus [8]) was 2.1 and the “fold change (FC)” value (Aspergillus fumigatus [9]) was -6.1. The “fold change (FC)” value (Aspergillus fumigatus [10]) was -7, the “fold change (FC)” value (Aspergillus fumigatus [11]) was -2.1 and the Activity (Aspergillus fumigatus [12]) was “Active”. The “fold change (FC)” value (Aspergillus fumigatus [13]) was 2.1, the “fold change (FC)” value (Aspergillus fumigatus [14]) was 6.5 and the “fold change (FC)” value (Aspergillus fumigatus [15]) was 2.3. The “fold change (FC)” value (Aspergillus fumigatus [16]) was -1.7, the “fold change (FC)” value (Aspergillus fumigatus [17]) was 2.6 and the “fold change (FC)” value (Aspergillus fumigatus [18]) was -1.07.
